Laboratory results from ChEMBL document CHEMBL5223184, “Structure-Based Design of Glycosylated Oxytocin Analogues with Improved Selectivity and Antinociceptive Activity” (ACS Med Chem Lett, 2023).
The source made the active and inactive calls. Bridge positions count the residues as written; N and C are the ends. Square brackets hold non-standard residues; d marks the D form. Peptide text beside a SMILES is read from it. * marks the point of attachment. X1 = OC[C@H]1O[C@@H](O[C@H]2[C@H](O)[C@@H](O)[C@H](*)O[C@@H]2CO)[C@H](O)[C@@H](O)[C@H]1O; βGlc = OC[C@H]1O[C@@H](*)[C@H](O)[C@@H](O)[C@@H]1O; Dap = NC[C@H](N)C(=O)O; Aib = CC(C)(N)C(=O)O

What was measured:
Vasopressin V1b receptor = target: T1, Vasopressin V1b receptor (Homo sapiens, UniProt P47901); test: Activation of human 3X-HA N-tagged AVP1b expressed in CHO-K1 cells incubated for 10 mins by cell Western assay; format: cell-based
T1 sequence (P47901 whole entry): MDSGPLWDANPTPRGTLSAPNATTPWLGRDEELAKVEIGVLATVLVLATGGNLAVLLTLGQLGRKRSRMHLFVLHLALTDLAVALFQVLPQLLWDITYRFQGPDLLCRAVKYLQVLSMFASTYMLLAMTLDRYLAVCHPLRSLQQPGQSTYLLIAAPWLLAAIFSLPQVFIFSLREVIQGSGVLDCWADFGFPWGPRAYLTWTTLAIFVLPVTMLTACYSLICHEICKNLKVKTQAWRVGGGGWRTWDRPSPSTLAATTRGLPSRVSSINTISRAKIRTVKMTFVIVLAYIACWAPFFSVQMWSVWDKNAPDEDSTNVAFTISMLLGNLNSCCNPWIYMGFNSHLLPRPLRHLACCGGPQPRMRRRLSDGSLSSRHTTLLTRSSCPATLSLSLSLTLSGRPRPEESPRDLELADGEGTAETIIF
Method in brief: (§1)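 In-cell Western read-out of ERK MAPK activation in CHO cells expressing the human receptor (OTR, AVP1a or AVP1b). Potency reported as mean ± SEM of N = 3 independent experiments.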

Vasopressin V1a receptor = Vasopressin V1a receptor (Homo sapiens, UniProt P37288); test: Activation of human 3X-HA N-tagged AVP1a expressed in CHO-K1 cells incubated for 10 mins by cell Western assay; format: cell-based; method in brief: as §1
Oxytocin receptor = target: T2, Oxytocin receptor (Homo sapiens, UniProt P30559); test: Activation of human 3X-HA N-tagged OTR expressed in CHO-K1 cells incubated for 10 mins by cell Western assay; format: cell-based; method in brief: as §1
T2 sequence (P30559 whole entry): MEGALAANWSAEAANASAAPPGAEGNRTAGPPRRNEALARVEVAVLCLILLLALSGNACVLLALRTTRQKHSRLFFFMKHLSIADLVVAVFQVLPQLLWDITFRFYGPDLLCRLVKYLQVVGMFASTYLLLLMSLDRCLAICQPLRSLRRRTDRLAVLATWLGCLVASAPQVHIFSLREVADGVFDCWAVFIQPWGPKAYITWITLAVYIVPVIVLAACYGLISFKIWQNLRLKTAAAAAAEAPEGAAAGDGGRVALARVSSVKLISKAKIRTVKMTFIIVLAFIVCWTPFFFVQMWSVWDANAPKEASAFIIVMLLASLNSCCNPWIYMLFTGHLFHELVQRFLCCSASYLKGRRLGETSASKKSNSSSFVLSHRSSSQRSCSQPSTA

Mus musculus = test: Antinociceptive activity against CD-1 mouse assessed as pain relief at 10 mg/kg, iv measured after 2 hrs by tail flick test; format: functional, organism-based
Method in brief: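 Male CD-1 mice dosed at 10 mg/kg by intravenous injection into the tail vein. Vehicle, oxytocin and morphine groups run alongside. Tail flick in 52 °C water with a 10 s cutoff. Mean ± SEM, N = 5 mice/group.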

Vasopressin V1a receptor, sequence (P37288 whole entry): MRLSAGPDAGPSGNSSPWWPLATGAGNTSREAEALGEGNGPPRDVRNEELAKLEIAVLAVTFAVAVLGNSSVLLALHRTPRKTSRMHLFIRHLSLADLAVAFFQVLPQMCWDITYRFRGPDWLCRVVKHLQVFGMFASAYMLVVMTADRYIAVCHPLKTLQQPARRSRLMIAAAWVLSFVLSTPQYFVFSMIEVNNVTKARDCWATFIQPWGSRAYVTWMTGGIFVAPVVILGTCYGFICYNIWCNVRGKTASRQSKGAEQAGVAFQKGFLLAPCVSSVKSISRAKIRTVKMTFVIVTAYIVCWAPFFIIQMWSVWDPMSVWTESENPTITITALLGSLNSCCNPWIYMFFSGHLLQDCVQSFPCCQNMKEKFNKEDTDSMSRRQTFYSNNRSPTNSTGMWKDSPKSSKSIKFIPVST

Structure (SMILES)	EC50 (Vasopressin V1b receptor)	EC50 (Vasopressin V1a receptor)	EC50 (Oxytocin receptor) [nM]	Activity (Mus musculus)	EC50 (Oxytocin receptor; cho-k1) [nM]
CC[C@H](C)[C@@H]1NC(=O)[C@H](Cc2ccc(O)cc2)NC(=O)[C@@H](N)CCC(=O)NC[C@@H](C(=O)N2CCC[C@H]2C(=O)N[C@@H](CC(C)C)C(=O)NCC(N)=O)NC(=O)[C@H](CC(N)=O)NC(=O)[C@H](CCC(N)=O)NC1=O (H-EYIQN[Dap]PLG-NH2; lactam 1-6)	Not Active	Not Active	–	–	–
CC[C@H](C)[C@@H]1NC(=O)[C@H](Cc2ccc(O)cc2)NC(=O)[C@@H](N)CC(=O)NC[C@@H](C(=O)N2CCC[C@H]2C(=O)N[C@@H](CC(C)C)C(=O)NCC(=O)N[C@@H](CO[C@@H]2O[C@H](CO)[C@@H](O[C@@H]3O[C@H](CO)[C@H](O)[C@H](O)[C@H]3O)[C@H](O)[C@H]2O)C(N)=O)NC(=O)[C@H](CC(N)=O)NC(=O)[C@H](CCC(N)=O)NC1=O (H-DYIQN[Dap]PLGS(X1)-NH2; lactam 1-6)	Not Active	Not Active	160	–	–
CC[C@H](C)[C@@H]1NC(=O)[C@H](Cc2ccc(O)cc2)NC(=O)[C@@H](N)CCC(=O)NC[C@@H](C(=O)N2CCC[C@H]2C(=O)NC(C)(C)C(=O)N[C@@H](CO[C@@H]2O[C@H](CO)[C@@H](O)[C@H](O)[C@H]2O)C(N)=O)NC(=O)[C@H](CC(N)=O)NC(=O)[C@H](CCC(N)=O)NC1=O (H-EYIQN[Dap]P[Aib]S(βGlc)-NH2; lactam 1-6)	Not Active	Not Active	220	–	–
CC[C@H](C)[C@@H]1NC(=O)[C@H](Cc2ccc(O)cc2)NC(=O)[C@@H](N)CCC(=O)NC[C@@H](C(=O)N2CCC[C@H]2C(=O)N[C@@H](CC(C)C)C(=O)N[C@@H](CO[C@@H]2O[C@H](CO)[C@@H](O)[C@H](O)[C@H]2O)C(N)=O)NC(=O)[C@H](CC(N)=O)NC(=O)[C@H](CCC(N)=O)NC1=O (H-EYIQN[Dap]PLS(βGlc)-NH2; lactam 1-6)	Not Active	Not Active	0.73	–	–
CN1CC[C@]23c4c5ccc(O)c4O[C@H]2[C@@H](O)C=C[C@H]3[C@H]1C5	–	–	–	Active	–
CC[C@H](C)[C@@H]1NC(=O)[C@H](Cc2ccc(O)cc2)NC(=O)[C@@H](N)CSSC[C@@H](C(=O)N2CCC[C@H]2C(=O)N[C@@H](CC(C)C)C(=O)NCC(N)=O)NC(=O)[C@H](CC(N)=O)NC(=O)[C@H](CCC(N)=O)NC1=O	–	–	–	inactive	–
CC[C@H](C)[C@@H]1NC(=O)[C@H](Cc2ccc(O)cc2)NC(=O)[C@@H](N)CC(=O)NC[C@@H](C(=O)N2CCC[C@H]2C(=O)NC(C)(C)C(=O)N[C@H](CO[C@@H]2O[C@H](CO)[C@@H](O)[C@H](O)[C@H]2O)C(N)=O)NC(=O)[C@H](CC(N)=O)NC(=O)[C@H](CCC(N)=O)NC1=O	Not Active	Not Active	–	–	0.28
CC[C@H](C)[C@@H]1NC(=O)[C@H](Cc2ccc(O)cc2)NC(=O)[C@@H](N)CC(=O)NC[C@@H](C(=O)N2CCC[C@H]2C(=O)N[C@@H](CC(C)C)C(=O)N[C@@H](CO[C@@H]2O[C@H](CO)[C@@H](O[C@@H]3O[C@H](CO)[C@H](O)[C@H](O)[C@H]3O)[C@H](O)[C@H]2O)C(N)=O)NC(=O)[C@H](CC(N)=O)NC(=O)[C@H](CCC(N)=O)NC1=O (H-DYIQN[Dap]PLS(X1)-NH2; lactam 1-6)	Not Active	Not Active	0.54	–	–
CC[C@H](C)[C@@H]1NC(=O)[C@H](Cc2ccc(O)cc2)NC(=O)[C@@H](N)CCC(=O)NC[C@@H](C(=O)N2CCC[C@H]2C(=O)NC(C)(C)C(=O)NCC(=O)N[C@@H](CO[C@@H]2O[C@H](CO)[C@@H](O)[C@H](O)[C@H]2O)C(N)=O)NC(=O)[C@H](CC(N)=O)NC(=O)[C@H](CCC(N)=O)NC1=O	Not Active	Not Active	0.06	Active	–
CC[C@H](C)[C@@H]1NC(=O)[C@H](Cc2ccc(O)cc2)NC(=O)[C@@H](N)CC(=O)NC[C@@H](C(=O)N2CCC[C@H]2C(=O)N[C@@H](CC(C)C)C(=O)NCC(N)=O)NC(=O)[C@H](CC(N)=O)NC(=O)[C@H](CCC(N)=O)NC1=O (H-DYIQN[Dap]PLG-NH2; lactam 1-6)	Not Active	Not Active	–	Active	–
